Source: ChEMBL document CHEMBL1147807, “Identification of 2-acylaminothiophene-3-carboxamides as potent inhibitors of FLT3” (Bioorg Med Chem Lett, 2006)

Tests used:
[1] = target: Glycogen synthase kinase-3 beta (Homo sapiens) (UniProt P49841); experiment: Inhibition of human GSK3-beta at 3 uM in presence of 10 uM ATP
Outline: (§1)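 Selectivity panel run at a single compound concentration of 3 µM with 10 µM ATP. Read-out is % inhibition of each kinase. Values are averages of duplicate experiments.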

[2] = target: T1, Cytoplasmic tyrosine-protein kinase BMX (Homo sapiens) (UniProt P51813); experiment: Inhibition of human Bmx kinase at 3 uM in presence of 10 uM ATP; outline: as §1
T1 sequence (whole entry): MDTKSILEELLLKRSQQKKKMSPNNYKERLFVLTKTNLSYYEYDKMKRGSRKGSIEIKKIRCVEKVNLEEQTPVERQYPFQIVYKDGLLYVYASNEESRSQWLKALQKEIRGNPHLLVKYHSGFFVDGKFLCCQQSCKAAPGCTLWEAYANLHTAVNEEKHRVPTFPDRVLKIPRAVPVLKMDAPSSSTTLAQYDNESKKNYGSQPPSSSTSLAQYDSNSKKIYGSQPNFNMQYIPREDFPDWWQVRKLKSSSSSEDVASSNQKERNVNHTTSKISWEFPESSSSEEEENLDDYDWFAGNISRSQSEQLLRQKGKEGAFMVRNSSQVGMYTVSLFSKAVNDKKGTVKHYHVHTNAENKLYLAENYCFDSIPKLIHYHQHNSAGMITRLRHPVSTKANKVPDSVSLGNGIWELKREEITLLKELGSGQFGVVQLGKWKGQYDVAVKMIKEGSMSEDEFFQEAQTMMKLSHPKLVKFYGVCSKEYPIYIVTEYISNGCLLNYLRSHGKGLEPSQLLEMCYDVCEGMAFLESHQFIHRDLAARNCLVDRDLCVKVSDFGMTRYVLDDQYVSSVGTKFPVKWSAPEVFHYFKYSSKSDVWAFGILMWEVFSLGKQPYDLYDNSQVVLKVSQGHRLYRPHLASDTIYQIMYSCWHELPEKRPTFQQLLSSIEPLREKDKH

[3] = target: Cyclin-dependent kinase 7/ cyclin H (Homo sapiens) (UniProt P51946+P50613); experiment: Inhibition of human CDK7/cyclin H/MAT1 at 3 uM in presence of 10 uM ATP; format: protein-complex assay; outline: as §1
[4] = target: RAF proto-oncogene serine/threonine-protein kinase (Homo sapiens) (UniProt P04049); experiment: Inhibition of human c-RAF at 3 uM in presence of 10 uM ATP; outline: as §1
Chain of RAF proto-oncogene serine/threonine-protein kinase (Homo sapiens) (P04049 whole entry): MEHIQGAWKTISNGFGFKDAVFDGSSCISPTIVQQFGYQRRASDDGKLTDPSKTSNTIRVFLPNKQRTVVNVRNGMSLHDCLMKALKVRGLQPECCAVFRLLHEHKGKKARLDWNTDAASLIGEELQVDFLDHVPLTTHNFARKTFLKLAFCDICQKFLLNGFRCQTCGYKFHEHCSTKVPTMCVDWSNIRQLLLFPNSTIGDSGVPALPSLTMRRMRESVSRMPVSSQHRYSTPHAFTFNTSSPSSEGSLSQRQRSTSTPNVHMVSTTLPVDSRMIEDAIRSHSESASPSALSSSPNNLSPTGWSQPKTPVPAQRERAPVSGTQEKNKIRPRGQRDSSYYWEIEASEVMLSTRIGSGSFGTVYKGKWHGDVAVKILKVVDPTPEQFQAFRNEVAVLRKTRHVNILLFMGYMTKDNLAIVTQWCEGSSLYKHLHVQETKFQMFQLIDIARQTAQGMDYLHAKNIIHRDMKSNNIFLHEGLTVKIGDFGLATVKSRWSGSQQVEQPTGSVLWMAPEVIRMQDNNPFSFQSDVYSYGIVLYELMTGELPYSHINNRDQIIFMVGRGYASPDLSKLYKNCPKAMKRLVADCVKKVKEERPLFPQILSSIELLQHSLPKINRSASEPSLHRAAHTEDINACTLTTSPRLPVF

[5] = target: T2, Receptor-type tyrosine-protein kinase FLT3 (Homo sapiens, UniProt P36888); experiment: Inhibition of FLT3
T2 sequence (P36888 whole entry): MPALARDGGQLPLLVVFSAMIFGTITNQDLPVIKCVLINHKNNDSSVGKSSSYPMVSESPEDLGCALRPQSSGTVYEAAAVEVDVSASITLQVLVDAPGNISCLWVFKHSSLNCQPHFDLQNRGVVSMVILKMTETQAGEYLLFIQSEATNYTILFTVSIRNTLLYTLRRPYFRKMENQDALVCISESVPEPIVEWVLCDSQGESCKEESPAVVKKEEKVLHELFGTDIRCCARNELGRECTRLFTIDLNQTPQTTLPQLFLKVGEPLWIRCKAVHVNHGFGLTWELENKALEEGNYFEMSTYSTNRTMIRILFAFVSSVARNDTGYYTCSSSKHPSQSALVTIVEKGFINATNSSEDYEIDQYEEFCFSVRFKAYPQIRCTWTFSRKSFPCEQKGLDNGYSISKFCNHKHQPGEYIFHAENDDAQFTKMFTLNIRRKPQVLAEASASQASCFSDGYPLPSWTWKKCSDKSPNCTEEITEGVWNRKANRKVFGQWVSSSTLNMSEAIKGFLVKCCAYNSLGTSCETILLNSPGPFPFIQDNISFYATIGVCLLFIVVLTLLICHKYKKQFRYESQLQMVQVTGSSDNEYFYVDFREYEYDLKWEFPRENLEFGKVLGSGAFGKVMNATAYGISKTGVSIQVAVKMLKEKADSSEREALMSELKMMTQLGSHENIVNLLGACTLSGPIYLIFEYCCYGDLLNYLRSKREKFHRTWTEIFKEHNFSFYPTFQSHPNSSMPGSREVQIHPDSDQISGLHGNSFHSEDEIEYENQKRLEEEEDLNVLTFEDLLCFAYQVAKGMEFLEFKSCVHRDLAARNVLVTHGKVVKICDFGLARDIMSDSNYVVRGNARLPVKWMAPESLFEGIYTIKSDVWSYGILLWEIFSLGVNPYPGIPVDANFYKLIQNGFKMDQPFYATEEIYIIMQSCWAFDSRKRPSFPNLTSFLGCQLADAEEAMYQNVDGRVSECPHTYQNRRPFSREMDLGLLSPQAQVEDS

Rattus norvegicus = species on record: Rattus norvegicus; experiment: Inhibition of rat AMPK at 3 uM in presence of 10 uM ATP; outline: as §1
[6] = target: T3, Serine/threonine-protein kinase Chk1 (Homo sapiens) (UniProt O14757); experiment: Inhibition of human CHK1 at 3 uM in presence of 10 uM ATP; outline: as §1
T3 sequence (whole entry): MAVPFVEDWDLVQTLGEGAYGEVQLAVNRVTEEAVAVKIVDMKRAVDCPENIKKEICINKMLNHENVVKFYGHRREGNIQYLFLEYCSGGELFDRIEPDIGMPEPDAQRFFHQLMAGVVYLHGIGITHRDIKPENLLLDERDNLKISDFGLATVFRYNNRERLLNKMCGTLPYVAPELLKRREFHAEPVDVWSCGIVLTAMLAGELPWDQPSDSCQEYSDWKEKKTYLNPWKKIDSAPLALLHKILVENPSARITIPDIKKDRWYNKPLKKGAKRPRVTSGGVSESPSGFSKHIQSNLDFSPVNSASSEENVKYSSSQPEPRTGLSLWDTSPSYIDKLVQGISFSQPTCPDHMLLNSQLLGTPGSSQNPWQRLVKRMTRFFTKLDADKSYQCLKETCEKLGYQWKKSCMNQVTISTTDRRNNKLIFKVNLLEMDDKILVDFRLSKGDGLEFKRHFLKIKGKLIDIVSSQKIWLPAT

[7] = target: Hepatocyte growth factor receptor (Homo sapiens) (UniProt P08581); experiment: Inhibition of human Met at 3 uM in presence of 10 uM ATP; outline: as §1
Chain of Hepatocyte growth factor receptor (Homo sapiens) (P08581 whole entry): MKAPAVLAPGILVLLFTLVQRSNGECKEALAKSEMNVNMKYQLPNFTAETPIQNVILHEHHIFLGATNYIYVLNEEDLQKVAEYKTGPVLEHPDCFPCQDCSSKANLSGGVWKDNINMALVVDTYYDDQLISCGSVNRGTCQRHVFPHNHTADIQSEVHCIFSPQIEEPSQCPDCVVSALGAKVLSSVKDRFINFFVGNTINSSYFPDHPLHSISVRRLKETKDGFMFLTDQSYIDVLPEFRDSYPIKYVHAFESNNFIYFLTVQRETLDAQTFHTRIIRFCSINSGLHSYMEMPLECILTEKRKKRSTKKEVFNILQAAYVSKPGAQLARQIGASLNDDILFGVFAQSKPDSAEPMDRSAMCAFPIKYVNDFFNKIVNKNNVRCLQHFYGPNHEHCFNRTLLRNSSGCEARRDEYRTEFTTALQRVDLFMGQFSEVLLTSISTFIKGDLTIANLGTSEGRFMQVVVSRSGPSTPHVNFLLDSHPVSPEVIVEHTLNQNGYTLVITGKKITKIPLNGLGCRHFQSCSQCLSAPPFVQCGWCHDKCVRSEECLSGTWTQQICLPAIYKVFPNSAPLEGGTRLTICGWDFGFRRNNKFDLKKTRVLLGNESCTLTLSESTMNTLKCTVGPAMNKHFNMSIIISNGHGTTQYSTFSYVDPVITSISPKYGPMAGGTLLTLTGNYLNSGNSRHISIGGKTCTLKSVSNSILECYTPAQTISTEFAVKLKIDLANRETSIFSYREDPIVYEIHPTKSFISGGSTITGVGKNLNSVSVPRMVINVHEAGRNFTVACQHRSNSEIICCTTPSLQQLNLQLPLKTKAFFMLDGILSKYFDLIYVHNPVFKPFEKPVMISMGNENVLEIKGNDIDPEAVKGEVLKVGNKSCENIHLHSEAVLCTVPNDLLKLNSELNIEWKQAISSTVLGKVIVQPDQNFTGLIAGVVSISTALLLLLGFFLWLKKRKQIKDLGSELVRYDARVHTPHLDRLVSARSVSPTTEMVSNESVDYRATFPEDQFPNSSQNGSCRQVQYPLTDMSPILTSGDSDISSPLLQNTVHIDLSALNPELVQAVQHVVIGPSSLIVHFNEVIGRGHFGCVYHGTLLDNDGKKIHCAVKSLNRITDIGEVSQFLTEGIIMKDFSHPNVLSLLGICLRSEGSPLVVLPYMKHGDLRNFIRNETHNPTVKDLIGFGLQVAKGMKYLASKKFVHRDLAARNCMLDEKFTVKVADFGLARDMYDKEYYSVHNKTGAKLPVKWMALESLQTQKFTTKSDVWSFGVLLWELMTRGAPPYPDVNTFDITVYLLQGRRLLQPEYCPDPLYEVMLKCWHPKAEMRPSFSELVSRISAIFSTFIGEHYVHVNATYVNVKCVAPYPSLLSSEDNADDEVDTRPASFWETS

[8] = target: BDNF/NT-3 growth factors receptor (Homo sapiens) (UniProt Q16620); experiment: Inhibition of human TrkB at 3 uM in presence of 10 uM ATP; outline: as §1
Chain of BDNF/NT-3 growth factors receptor (Homo sapiens) (Q16620 32-822 limits assumed): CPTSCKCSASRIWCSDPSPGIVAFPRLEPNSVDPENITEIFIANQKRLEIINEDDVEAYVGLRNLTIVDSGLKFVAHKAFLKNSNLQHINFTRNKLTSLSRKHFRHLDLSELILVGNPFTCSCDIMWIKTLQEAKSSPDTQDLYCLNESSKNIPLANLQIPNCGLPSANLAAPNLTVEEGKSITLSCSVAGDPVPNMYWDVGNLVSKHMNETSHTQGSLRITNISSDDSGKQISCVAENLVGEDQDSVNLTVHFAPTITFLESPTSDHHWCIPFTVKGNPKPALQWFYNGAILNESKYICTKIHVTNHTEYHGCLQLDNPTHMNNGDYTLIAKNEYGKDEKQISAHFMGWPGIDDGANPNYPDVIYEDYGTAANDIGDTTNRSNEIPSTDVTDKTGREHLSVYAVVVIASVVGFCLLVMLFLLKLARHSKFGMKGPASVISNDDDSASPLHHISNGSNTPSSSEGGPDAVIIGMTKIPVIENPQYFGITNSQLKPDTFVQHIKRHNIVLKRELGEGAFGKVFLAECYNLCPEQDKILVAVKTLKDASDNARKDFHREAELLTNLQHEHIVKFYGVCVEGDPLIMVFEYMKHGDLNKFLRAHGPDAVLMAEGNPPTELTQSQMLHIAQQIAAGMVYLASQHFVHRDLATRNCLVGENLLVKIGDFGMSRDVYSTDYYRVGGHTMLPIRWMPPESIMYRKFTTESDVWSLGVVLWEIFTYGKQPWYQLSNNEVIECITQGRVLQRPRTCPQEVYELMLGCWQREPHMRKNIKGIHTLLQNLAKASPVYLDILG

[9] = target: Tyrosine-protein kinase Lyn (Homo sapiens) (UniProt P07948); experiment: Inhibition of human Lyn at 3 uM in presence of 10 uM ATP; outline: as §1
Chain of Tyrosine-protein kinase Lyn (Homo sapiens) (P07948 2-512 limits assumed): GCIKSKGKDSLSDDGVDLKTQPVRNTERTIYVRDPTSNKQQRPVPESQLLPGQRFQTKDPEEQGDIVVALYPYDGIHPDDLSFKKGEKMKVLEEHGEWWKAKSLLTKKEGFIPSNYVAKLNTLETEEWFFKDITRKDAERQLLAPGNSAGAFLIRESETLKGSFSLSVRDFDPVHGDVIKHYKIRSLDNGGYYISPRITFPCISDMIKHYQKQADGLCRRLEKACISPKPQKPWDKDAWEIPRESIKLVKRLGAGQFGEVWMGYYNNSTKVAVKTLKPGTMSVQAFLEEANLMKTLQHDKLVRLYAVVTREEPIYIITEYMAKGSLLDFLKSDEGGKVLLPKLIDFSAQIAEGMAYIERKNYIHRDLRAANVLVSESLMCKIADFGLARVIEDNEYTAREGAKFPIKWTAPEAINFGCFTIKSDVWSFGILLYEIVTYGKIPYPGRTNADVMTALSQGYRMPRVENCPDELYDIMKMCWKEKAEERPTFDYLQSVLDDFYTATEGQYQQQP

[10] = target: Tyrosine-protein kinase Fyn (Homo sapiens) (UniProt P06241); experiment: Inhibition of human Fyn at 3 uM in presence of 10 uM ATP; outline: as §1
Chain of Tyrosine-protein kinase Fyn (Homo sapiens) (P06241 2-537 limits assumed): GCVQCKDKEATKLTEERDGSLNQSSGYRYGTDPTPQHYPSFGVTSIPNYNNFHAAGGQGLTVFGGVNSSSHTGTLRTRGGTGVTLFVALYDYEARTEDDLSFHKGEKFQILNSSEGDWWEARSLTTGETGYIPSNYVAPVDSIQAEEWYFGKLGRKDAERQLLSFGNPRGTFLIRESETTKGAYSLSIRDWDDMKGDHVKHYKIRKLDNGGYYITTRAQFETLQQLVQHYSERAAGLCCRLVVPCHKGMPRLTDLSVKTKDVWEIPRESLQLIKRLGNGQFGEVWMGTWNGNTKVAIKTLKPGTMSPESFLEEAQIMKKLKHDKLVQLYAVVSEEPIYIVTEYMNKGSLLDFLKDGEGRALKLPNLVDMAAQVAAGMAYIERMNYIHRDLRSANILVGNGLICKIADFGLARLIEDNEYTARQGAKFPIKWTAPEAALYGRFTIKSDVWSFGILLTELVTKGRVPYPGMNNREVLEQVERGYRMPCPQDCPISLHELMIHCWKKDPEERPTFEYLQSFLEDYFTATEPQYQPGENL

Chain of Glycogen synthase kinase-3 beta (Homo sapiens) (P49841 whole entry, looked up): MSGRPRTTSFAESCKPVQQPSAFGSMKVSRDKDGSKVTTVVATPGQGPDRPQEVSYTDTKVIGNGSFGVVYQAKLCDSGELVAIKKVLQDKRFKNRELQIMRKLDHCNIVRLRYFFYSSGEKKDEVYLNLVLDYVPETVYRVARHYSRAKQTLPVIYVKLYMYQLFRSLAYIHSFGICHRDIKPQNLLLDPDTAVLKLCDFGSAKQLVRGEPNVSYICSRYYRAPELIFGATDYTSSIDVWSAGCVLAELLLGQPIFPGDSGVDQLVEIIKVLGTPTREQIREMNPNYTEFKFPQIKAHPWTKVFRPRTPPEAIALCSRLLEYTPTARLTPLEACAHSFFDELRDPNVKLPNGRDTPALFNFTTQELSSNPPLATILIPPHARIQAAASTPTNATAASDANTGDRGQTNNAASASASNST

inhibition [1]: -2% | inhibition [2]: 9% | inhibition [3]: -1% | inhibition [4]: -1% | IC50 [5]: 42 nM | inhibition (Rattus norvegicus): -4% | inhibition [6]: -7% | inhibition [7]: 13% | inhibition [8]: 39% | inhibition [9]: 21% | inhibition [10]: 33%
SMILES: COc1ccc(C(=O)Nc2sc3c(c2C(N)=O)CCCC3)cc1OC
